Compound activity (PubChem)
Only some compounds are listed: those with a hit (about 2.1% of all), similar ones and a draw of the others.
UCH37 DUB inh – blocks the human deubiquitinase UCH37; Q9Y5K5; purified proteasome/UCH37, Ub-AMC cleavage fluorescence; inhibition, % (no concentration beside the values); 0.33% of 330,000 active; AID 588478;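 active = mean inhibition over replicate wells above about 20%, limit read from the data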;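 also: 0% = compound-free wells with enzyme and 100% = wells lacking proteasome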
Target sequence (Q9Y5K5 whole entry, looked up): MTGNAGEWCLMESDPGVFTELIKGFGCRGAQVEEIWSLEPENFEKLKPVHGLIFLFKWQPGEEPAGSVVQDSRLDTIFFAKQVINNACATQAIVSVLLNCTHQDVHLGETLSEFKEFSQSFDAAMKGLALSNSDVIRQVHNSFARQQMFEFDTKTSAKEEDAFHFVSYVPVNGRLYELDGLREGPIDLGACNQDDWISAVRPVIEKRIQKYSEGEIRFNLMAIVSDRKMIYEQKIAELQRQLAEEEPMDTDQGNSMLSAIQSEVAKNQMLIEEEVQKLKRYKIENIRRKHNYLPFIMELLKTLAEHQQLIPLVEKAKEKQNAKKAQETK
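Material: Human UCH37 enzyme supplied as purified proteasome complex | Schedule: 30 min compound-proteasome preincubation then 25 min substrate reaction, room temperature | Detection: AMC fluorescence from Ub-AMC cleavage, excitation 355 nm, emission 460 nm | Benchmarks: Wells without proteasome as full block, compound-free enzyme plus substrate as uninhibited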
ARNT-TACC3 inh – disruptors of human ARNT/TACC3 interaction | AlphaScreen His-ARNT PAS-B/GST-TACC3 binding, luminescence; TACC3 fragment carries E629A point mutation | Q9Y6A5 | inhibition, % at 9.99 µM | 0.66% of 390,000 active;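 active = mean inhibition of replicates at least 50% and at least half of replicates each reaching 50%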;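 also: 0% = complete ARNT plus TACC3 wells and 100% = ARNT alone without TACC3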
Efflux pump inh – inhibitors of Candida antifungal efflux pumps expressed in yeast; S. cerevisiae Candida pump triplex, Nile Red efflux; inhibition, % at 10 µM; 0.44% of 330,000 active; AID 485275;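 active = plate passing quality check with inhibition over a set limit, or well fluorescence over plate mean plus 4 SD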;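 also: Nile Red retained in pooled yeast measured as flow cytometry median fluorescence; 0% = buffer negative control and 100% = Enniatin B positive control; higher means more Nile Red kept so more efflux inhibition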
SUMO Mot1 rescue – SUMOylation pathway inhibition by Mot1-301 growth rescue. AID 2716. 1% of 320,000 active. growth rescue, % at 18.8 µM. S. cerevisiae Mot1-301 growth rescue, ATP luminescence, 38.5C; percent above DMSO median, 100 means doubled;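 active = every valid replicate shows activation above 250% relative to neutral control wells; inactive = the rest, any valid replicate at or below 250%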;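 also: OY570 slx delta 5 strain wells were the positive control but not used for scaling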
Cardiac RTF inh – cardiac RTF calcium desensitization. P19429+P45379. IANBD-labeled cardiac RTF, Ca2+ fluorescence. inhibition, % at 7.15 µM. 0.12% of 340,000 active. AID 493244;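 active = inhibition above the mean inhibition of all tested compounds plus 3 SD, cut at about 17% in these data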;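 also: assay run at fixed EC70 calcium of 1.6 mM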
RTF Ca sens act – increases calcium sensitivity of human cardiac regulated thin filaments; activation, % at 7.2 µM; AID 493008; IANBD-labeled TnC RTF fluorescence at EC20 calcium; 0% EC20 calcium, 100% full calcium; 0.24% of 340,000 active;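 active = activation above the mean over all tested compounds plus 3 SD, cut at about 30% in these data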;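 also: rise in fluorescence read as greater calcium sensitivity of cardiac thin filaments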
ARNT Alpha ctr – AlphaScreen artifact in ARNT/TACC3 counter-screen | 50% of 1,200 active | His-ARNT PASB-GST AlphaScreen artifact counter-screen, luminescence | AC50, µM (series often up to 68 µM), without a hit: at the highest dose activity change, negative = signal decrease | shares compounds with ARNT-TACC3 inh;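 active = every separate test run was called active for a drop in luminescence, with AC50 within twice the top valid dose, actives reach about 71 µM in these data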
Active calls of the source: *; . = no result shown; + = active, no number; [ ] = remark or other dose.

SMILES	UCH37 DUB inh	ARNT-TACC3 inh	Efflux pump inh	SUMO Mot1 rescue	Cardiac RTF inh	RTF Ca sens act	ARNT Alpha ctr
O=C(CNC(=O)c1ccccc1O)NN=Cc1ccccn1	4	.	.	.	.	.	.
O=C(CSc1ccc(-c2ccccn2)nn1)NC1CCCC1	4	59*	0	48	-19	-2	18µM*
COc1ccc(C(C)=NNc2ccccc2Cl)c(O)c1	3	.	.	.	.	.	.
O=C(O)c1ccc(NN=Cc2ccc(-c3cc(Cl)ccc3Cl)o2)cc1	-57	.	.	.	.	.	.
Nc1c(C(=O)c2ccccc2)sc2nsc(SCCN3CCCC3)c12	10	-1	0	8	-29	10	.
N#Cc1ncc(-c2ccc3c(c2)OCCOCCOCCOCCOCCO3)nc1C#N	-2	1	1	-15	-2	5	.
COc1ccc(/C=C2\CCOC2=O)cc1	4	-1	0	1	8	-5	.
O=C(c1ccc2c(c1)N(Cc1ccccc1)CCS2)N1CCOCC1	-68	-1	0	13	-7	-6	.
CCOC(=O)NN=C(C)c1ccc([N+](=O)[O-])o1	9	.	.	.	.	.	.
O=C(N[C@H]1CC[C@@H](CCn2cc(-c3ccccn3)nn2)O[C@@H]1CO)c1cccnc1	.	83*	.	.	.	.	52µM*
O=C1C(=Cc2cccs2)Oc2ccccc21	-2	-4	.	.	-8	-3	.
C[C@H]1c2cccc(O)c2C(O)=C2C(=O)[C@]3(O)C(O)=C(C(N)=O)C(=O)[C@@H](N(C)C)C3[C@@H](O)C21 (some centres undefined)	5	36*	0	14	8	2	-10%
CC(Oc1cccc(Cl)c1)C(=O)Nc1nc(-c2ccccn2)cs1 (centres undefined)	2	53*	0	4	-6	4	-18%
COc1ccc(NC(=O)Nc2ccc3c(c2)CC(=O)N([C@H](C)CO)C[C@H](C)[C@@H](CN(C)Cc2ccc(Oc4ccccc4)cc2)O3)cc1	.	55*	.	.	.	.	19µM*
C/C(=N/NC(=O)c1ccncc1)c1cc2ccc(O)cc2oc1=O	.	57*	2	6	-403	+	-8%
O=C(N[C@H]1CC[C@H](CCn2cc(-c3ccccn3)nn2)O[C@@H]1CO)c1cccnc1	.	83*	.	.	.	.	33µM*
O=C(N[C@H]1CC[C@@H](CCn2cc(-c3ccccn3)nn2)O[C@H]1CO)c1cccnc1	.	69*	.	.	.	.	26µM*
COc1ccc(C=NNC(=O)CCN2CCN(c3ccccc3)CC2)cc1OC	4	.	.	.	.	.	.
c1ccc(-c2nnc(-c3ccccn3)nn2)nc1	5	74*	0	-28	1	-6	-33%
COc1cc(CCNc2ccc3nnc(-c4ccccc4)n3n2)cc(OC)c1OC	7	56*	0	1	0	1	68µM*
C[C@]12CC[C@H](O)CC1=CCC1C2CC[C@@]2(C)C1CC[C@@H]2NC(=O)[C@@H](N)Cc1cnc[nH]1 (some centres undefined)	3	62*	.	.	0	6	-12%
OCCCNc1nc(-c2ccccn2)nnc1-c1ccccc1	.	.	.	.	.	.	1.2µM*
Cc1ccc(C(=O)Nc2nc(-c3ccccn3)cs2)s1	3	54*	1	28	-5	-2	38µM*
COc1ccc([N+](=O)[O-])cc1C=NNC(=O)CNC(=O)c1cccc(F)c1	5	.	.	.	.	.	.
O=C(O)COc1ccccc1/C=N/NC(=O)c1cccc(S(=O)(=O)Nc2cccc(Cl)c2)c1	.	52*	0	.	-13	3	71µM*
SMILES	UCH37 DUB inh	ARNT-TACC3 inh	Efflux pump inh	SUMO Mot1 rescue	Cardiac RTF inh	RTF Ca sens act	ARNT Alpha ctr
O=c1[nH]c(-[n+]2ccccc2)c(C=NNC([S-])=Nc2ccccc2)s1	13	.	.	.	.	.	.
C/C(=C\C(=O)c1ccccc1)Nc1ccc(N2CCOCC2)cc1	1	39*	0	38	-7	1	-27%
c1ccc(-c2nnc(-c3ccccn3)nc2NCC2CCOCC2)cc1	.	.	.	.	.	.	1.1µM*
CCOc1ccc2c(c1)C(N(CCN1CCOCC1)C(=O)Nc1ccccc1)CC(C)(C)O2 (centres undefined)	3	58*	0	.	-15	-3	-8%
COc1cc2c(cc1OC)-c1cc(Nc3cccc(C)c3)nc(=O)n1CC2	-49	53*	0	235	-9	3	0%
CC(=NNc1nc2ccccc2s1)c1ccc2c(c1)OCO2	6	.	.	.	.	.	.
Cc1cccc(S(=O)(=O)N[C@@H]2CC[C@@H](CCn3cc(-c4ccccn4)nn3)O[C@@H]2CO)c1	.	98*	.	.	.	.	-36%[38 µM]
C[C@@H]1CN([C@H](C)CO)C(=O)Cc2cc(N(C)C)ccc2O[C@H]1CN(C)Cc1ccc(Oc2ccccc2)cc1	.	52*	.	.	.	.	15µM*
Cn1cnc2c(NN=Cc3cccs3)ncnc21	15	.	.	.	.	.	.
Cc1ccc2nc(-c3ccccn3)[nH]c2c1	-7	39*	0	-8	1	-3	-15%
COc1ccc(Nc2nc(N)nc(CN3CCOCC3)n2)cc1	1	40*	0	1	6	5	0%
Cc1ccc(-c2c(C(=O)O)c(C(=O)O)c3n2CCC3)cc1	-1	.	0	32	-9	-6	.
COc1ccccc1NC(=O)CSc1ccc(-c2ccccn2)nn1	-2	55*	-1	19	-2	-5	14µM*
CCN(CC1COc2ccccc2O1)C(=S)Nc1ccccc1 (centres undefined)	0	26	-1	-15	1	-1	.
c1ccc(-c2nc3ccccc3[nH]2)nc1	-4	59*	0	27	0	1	-16%
O=C(N[C@@H]1CC[C@H](CCn2cc(-c3ccccn3)nn2)O[C@H]1CO)c1ccc(F)cc1	.	43*	.	.	.	.	43µM*
CC(=NNS(=O)(=O)c1ccccc1)c1cc(Cl)cc(Cl)c1O	4	.	.	.	.	.	.
O=c1[nH][nH]c(=O)c2nc(Nc3ccccc3)ncc12	4	69*	.	.	-5	6	-17%
